tested on: HIV-1 (IIIB strain); test: MT-4 antiviral cytoprotection assay, five-day multi-cycle, wild type HIV-1; type: cell-based; details: CC50/EC50 ratio, wild type, MT-4
Method in brief: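 MT-4 cells were pre-infected with a fresh 1:250 dilution of concentrated HIV-1 IIIB stock, or mock-infected for cytotoxicity. Test compound was serially diluted 1:3 in DMSO, then 200-fold into RPMI with 10% FBS and 1% P/S. Controls were no-drug and 5 µM AZT. After 5 days at 37°C, viability was read by CellTiter-Glo luminescence. EC50/CC50 were taken as 50% signal decrease from sigmoidal fits; SI = CC50/EC50.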

Question: For `COc1cc(Oc2c(F)cc(F)cc2F)nc(Nc2ccc(C#N)cc2)n1` [Compound 32, 4-((4-methoxy-6–(2,4,6-trifluorophenoxy)pyrimidin-2-yl)amino)benzonitrile], which “SI (selectivity index)” value is on record?
Answer: The value was 926.

Question: For `COc1cc(F)c(Nc2cc(OC)nc(Nc3ccc(C#N)cc3)n2)c(F)c1` [Compound 33, 4-((4-((2,6-difluoro-4-methoxyphenyl)amino)-6-methoxypyrimidin-2-yl)amino)benzonitrile], which “SI (selectivity index)” value is on record?
Answer: The value was 5571.

Question: For `COc1cc(Nc2c(F)cc(F)cc2F)nc(Nc2ccc(C#N)cc2)n1` [Compound 34, 4-((4-methoxy-6-((2,4,6-trifluorophenyl)amino)pyrimidin-2-yl)amino)benzonitrile], which “SI (selectivity index)” value is on record?
Answer: Its value is 454.

Question: With `COc1cc(F)c(Oc2cc(N)nc(Nc3ccc(C#N)cc3)n2)c(F)c1` [Compound 35, 4-((4-amino-6–(2,6-difluoro-4-methoxyphenoxy)pyrimidin-2-yl)amino)benzonitrile] as the compound, how does the “SI (selectivity index)” value read?
Answer: Its value is 10,850.

Question: With `N#Cc1ccc(Nc2nc(N)cc(Oc3c(F)cc(F)cc3F)n2)cc1` [Compound 36, 4-((4-amino-6–(2,4,6-trifluorophenoxy)pyrimidin-2-yl)amino)benzonitrile] as the compound, how does the “SI (selectivity index)” value read?
Answer: Its value is 293.

Question: For `COc1cc(F)c(Nc2cc(N)nc(Nc3ccc(C#N)cc3)n2)c(F)c1` [Compound 37, 4-((4-amino-6-((2,6-difluoro-4-methoxyphenyl)amino)pyrimidin-2-yl)amino)benzonitrile], which “SI (selectivity index)” value is on record?
Answer: The value was 5733.

Question: For `N#Cc1ccc(Nc2nc(N)cc(Nc3c(F)cc(F)cc3F)n2)cc1` [Compound 38, 4-((4-amino-6-((2,4,6-trifluorophenyl)amino)pyrimidin-2-yl)amino)benzonitrile], which “SI (selectivity index)” value is on record?
Answer: The value was 1289.

Question: For `Cc1cc(C#N)cc(C)c1Oc1nc(Nc2ccc(C#N)cc2)nc(N)c1Br` [ETR, etravirine, reference compound], which “SI (selectivity index)” value is on record?
Answer: Its value is 2940.

same assay, conditions: Human immunodeficiency virus 1, IIIB, MT4, read-out: EC50 w.t.

Question: Which EC50 does the source give for `Cc1cc(C(=O)c2c(F)cc(F)cc2F)nc(Nc2ccc(C#N)cc2)n1` [Compound 18, 4-((4-methyl-6–(2,4,6-trifluorobenzoyl)pyrimidin-2-yl)amino)benzonitrile] here?
Answer: Its EC50 is 160 nM.

Question: For `COc1cc(Oc2c(F)cc(F)cc2F)nc(Nc2ccc(C#N)cc2)n1` [Compound 32, 4-((4-methoxy-6–(2,4,6-trifluorophenoxy)pyrimidin-2-yl)amino)benzonitrile], which EC50 is on record?
Answer: The EC50 was 54 nM.

Question: Which EC50 does the source give for `COc1cc(F)c(Nc2cc(OC)nc(Nc3ccc(C#N)cc3)n2)c(F)c1` [Compound 33, 4-((4-((2,6-difluoro-4-methoxyphenyl)amino)-6-methoxypyrimidin-2-yl)amino)benzonitrile] here?
Answer: The EC50 was 7 nM.

Question: For `COc1cc(Nc2c(F)cc(F)cc2F)nc(Nc2ccc(C#N)cc2)n1` [Compound 34, 4-((4-methoxy-6-((2,4,6-trifluorophenyl)amino)pyrimidin-2-yl)amino)benzonitrile], which EC50 is on record?
Answer: The EC50 was 22 nM.

Question: For `COc1cc(F)c(Oc2cc(N)nc(Nc3ccc(C#N)cc3)n2)c(F)c1` [Compound 35, 4-((4-amino-6–(2,6-difluoro-4-methoxyphenoxy)pyrimidin-2-yl)amino)benzonitrile], which EC50 is on record?
Answer: Its EC50 is 2 nM.

Question: For `N#Cc1ccc(Nc2nc(N)cc(Oc3c(F)cc(F)cc3F)n2)cc1` [Compound 36, 4-((4-amino-6–(2,4,6-trifluorophenoxy)pyrimidin-2-yl)amino)benzonitrile], which EC50 is on record?
Answer: Its EC50 is 67 nM.

Question: With `COc1cc(F)c(Nc2cc(N)nc(Nc3ccc(C#N)cc3)n2)c(F)c1` [Compound 37, 4-((4-amino-6-((2,6-difluoro-4-methoxyphenyl)amino)pyrimidin-2-yl)amino)benzonitrile] as the compound, how does the EC50 read?
Answer: Its EC50 is 3 nM.

Question: For `N#Cc1ccc(Nc2nc(N)cc(Nc3c(F)cc(F)cc3F)n2)cc1` [Compound 38, 4-((4-amino-6-((2,4,6-trifluorophenyl)amino)pyrimidin-2-yl)amino)benzonitrile], which EC50 is on record?
Answer: The EC50 was 27 nM.

Question: With `Cc1cc(C#N)cc(C)c1Oc1nc(Nc2ccc(C#N)cc2)nc(N)c1Br` [ETR, etravirine, reference compound] as the compound, how does the EC50 read?
Answer: Its EC50 is 2 nM.

same assay, conditions: read-out: EC50 w.t.; MT-4 cell line, HIV-1 IIIB wild type, n = 3

Question: Which EC50 does the source give for “4-((4-amino-6–(2,6-difluoro-4-methoxybenzoyl)pyrimidin-2-yl)amino)benzonitrile [Compound 15]” here?
Answer: The EC50 was 2200 nM.

same assay, conditions: wild type, MT-4 cells

Question: Which “anti-HIV activity in words” value does the source give for “4-((4-amino-6–(2,6-difluoro-4-methoxybenzoyl)pyrimidin-2-yl)amino)benzonitrile [Compound 15]” here?
Answer: Its value is “micromolar range”.

tested on: HIV-1 encoding RT mutation K103N; test: MT-4 antiviral assay against HIV-1 encoding RT mutation K103N; type: cell-based; details: Human immunodeficiency virus 1, MT4, read-out: EC50 K103N

Question: With `COc1cc(Oc2c(F)cc(F)cc2F)nc(Nc2ccc(C#N)cc2)n1` [Compound 32, 4-((4-methoxy-6–(2,4,6-trifluorophenoxy)pyrimidin-2-yl)amino)benzonitrile] as the compound, how does the EC50 read?
Answer: The EC50 was 560 nM.

Question: With `COc1cc(Nc2c(F)cc(F)cc2F)nc(Nc2ccc(C#N)cc2)n1` [Compound 34, 4-((4-methoxy-6-((2,4,6-trifluorophenyl)amino)pyrimidin-2-yl)amino)benzonitrile] as the compound, how does the EC50 read?
Answer: The EC50 was 1210 nM.

Question: For `COc1cc(F)c(Oc2cc(N)nc(Nc3ccc(C#N)cc3)n2)c(F)c1` [Compound 35, 4-((4-amino-6–(2,6-difluoro-4-methoxyphenoxy)pyrimidin-2-yl)amino)benzonitrile], which EC50 is on record?
Answer: The EC50 was 36 nM.

Question: For `N#Cc1ccc(Nc2nc(N)cc(Oc3c(F)cc(F)cc3F)n2)cc1` [Compound 36, 4-((4-amino-6–(2,4,6-trifluorophenoxy)pyrimidin-2-yl)amino)benzonitrile], which EC50 is on record?
Answer: The EC50 was 67 nM.

Question: With `COc1cc(F)c(Nc2cc(N)nc(Nc3ccc(C#N)cc3)n2)c(F)c1` [Compound 37, 4-((4-amino-6-((2,6-difluoro-4-methoxyphenyl)amino)pyrimidin-2-yl)amino)benzonitrile] as the compound, how does the EC50 read?
Answer: The EC50 was 62 nM.

Question: Which EC50 does the source give for `N#Cc1ccc(Nc2nc(N)cc(Nc3c(F)cc(F)cc3F)n2)cc1` [Compound 38, 4-((4-amino-6-((2,4,6-trifluorophenyl)amino)pyrimidin-2-yl)amino)benzonitrile] here?
Answer: The EC50 was 1650 nM.

Question: With `O=C1Nc2ccc(Cl)cc2[C@@](C#CC2CC2)(C(F)(F)F)O1` [EFV, efavirenz, reference compound] as the compound, how does the EC50 read?
Answer: Its EC50 is 101 nM.

Question: For `Cc1cc(C#N)cc(C)c1Oc1nc(Nc2ccc(C#N)cc2)nc(N)c1Br` [ETR, etravirine, reference compound], which EC50 is on record?
Answer: Its EC50 is 2 nM.

tested on: HIV-1 encoding RT mutation Y181C; test: MT-4 antiviral assay against HIV-1 encoding RT mutation Y181C; type: cell-based; details: Human immunodeficiency virus 1, MT4, read-out: EC50 Y181C

Question: Which EC50 does the source give for `COc1cc(Oc2c(F)cc(F)cc2F)nc(Nc2ccc(C#N)cc2)n1` [Compound 32, 4-((4-methoxy-6–(2,4,6-trifluorophenoxy)pyrimidin-2-yl)amino)benzonitrile] here?
Answer: Its EC50 is 7700 nM.

Question: For `COc1cc(Nc2c(F)cc(F)cc2F)nc(Nc2ccc(C#N)cc2)n1` [Compound 34, 4-((4-methoxy-6-((2,4,6-trifluorophenyl)amino)pyrimidin-2-yl)amino)benzonitrile], which EC50 is on record?
Answer: The EC50 was 2020 nM.

Question: Which EC50 does the source give for `COc1cc(F)c(Oc2cc(N)nc(Nc3ccc(C#N)cc3)n2)c(F)c1` [Compound 35, 4-((4-amino-6–(2,6-difluoro-4-methoxyphenoxy)pyrimidin-2-yl)amino)benzonitrile] here?
Answer: The EC50 was 637 nM.

Question: For `N#Cc1ccc(Nc2nc(N)cc(Oc3c(F)cc(F)cc3F)n2)cc1` [Compound 36, 4-((4-amino-6–(2,4,6-trifluorophenoxy)pyrimidin-2-yl)amino)benzonitrile], which EC50 is on record?
Answer: Its EC50 is 6660 nM.

Question: Which EC50 does the source give for `COc1cc(F)c(Nc2cc(N)nc(Nc3ccc(C#N)cc3)n2)c(F)c1` [Compound 37, 4-((4-amino-6-((2,6-difluoro-4-methoxyphenyl)amino)pyrimidin-2-yl)amino)benzonitrile] here?
Answer: The EC50 was 437 nM.

Question: With `N#Cc1ccc(Nc2nc(N)cc(Nc3c(F)cc(F)cc3F)n2)cc1` [Compound 38, 4-((4-amino-6-((2,4,6-trifluorophenyl)amino)pyrimidin-2-yl)amino)benzonitrile] as the compound, how does the EC50 read?
Answer: Its EC50 is 13700 nM.

Question: Which EC50 does the source give for `O=C1Nc2ccc(Cl)cc2[C@@](C#CC2CC2)(C(F)(F)F)O1` [EFV, efavirenz, reference compound] here?
Answer: Its EC50 is 5 nM.

Question: For `Cc1cc(C#N)cc(C)c1Oc1nc(Nc2ccc(C#N)cc2)nc(N)c1Br` [ETR, etravirine, reference compound], which EC50 is on record?
Answer: The EC50 was 12 nM.

tested on: not listed separately; test: MT-4 cytotoxicity assay; type: cell-based; details: human, MT-4 cells (mock-infected), CC50, MT-4 cell line, n = 3

Question: For `Cc1cc(C(=O)c2c(F)cc(F)cc2F)nc(Nc2ccc(C#N)cc2)n1` [Compound 18, 4-((4-methyl-6–(2,4,6-trifluorobenzoyl)pyrimidin-2-yl)amino)benzonitrile], which CC50 at 5 days is on record?
Answer: The CC50 at 5 days was 57100 nM.

Question: Which CC50 at 5 days does the source give for `COc1cc(Oc2c(F)cc(F)cc2F)nc(Nc2ccc(C#N)cc2)n1` [Compound 32, 4-((4-methoxy-6–(2,4,6-trifluorophenoxy)pyrimidin-2-yl)amino)benzonitrile] here?
Answer: The CC50 at 5 days was 50000 nM.

Question: With `COc1cc(F)c(Nc2cc(OC)nc(Nc3ccc(C#N)cc3)n2)c(F)c1` [Compound 33, 4-((4-((2,6-difluoro-4-methoxyphenyl)amino)-6-methoxypyrimidin-2-yl)amino)benzonitrile] as the compound, how does the CC50 at 5 days read?
Answer: The CC50 at 5 days was 39000 nM.

Question: With `COc1cc(Nc2c(F)cc(F)cc2F)nc(Nc2ccc(C#N)cc2)n1` [Compound 34, 4-((4-methoxy-6-((2,4,6-trifluorophenyl)amino)pyrimidin-2-yl)amino)benzonitrile] as the compound, how does the CC50 at 5 days read?
Answer: The CC50 at 5 days was 9990 nM.

Question: For `COc1cc(F)c(Oc2cc(N)nc(Nc3ccc(C#N)cc3)n2)c(F)c1` [Compound 35, 4-((4-amino-6–(2,6-difluoro-4-methoxyphenoxy)pyrimidin-2-yl)amino)benzonitrile], which CC50 at 5 days is on record?
Answer: Its CC50 at 5 days is 21700 nM.

Question: For `N#Cc1ccc(Nc2nc(N)cc(Oc3c(F)cc(F)cc3F)n2)cc1` [Compound 36, 4-((4-amino-6–(2,4,6-trifluorophenoxy)pyrimidin-2-yl)amino)benzonitrile], which CC50 at 5 days is on record?
Answer: The CC50 at 5 days was 19600 nM.

Question: For `COc1cc(F)c(Nc2cc(N)nc(Nc3ccc(C#N)cc3)n2)c(F)c1` [Compound 37, 4-((4-amino-6-((2,6-difluoro-4-methoxyphenyl)amino)pyrimidin-2-yl)amino)benzonitrile], which CC50 at 5 days is on record?
Answer: The CC50 at 5 days was 17200 nM.

Question: For `N#Cc1ccc(Nc2nc(N)cc(Nc3c(F)cc(F)cc3F)n2)cc1` [Compound 38, 4-((4-amino-6-((2,4,6-trifluorophenyl)amino)pyrimidin-2-yl)amino)benzonitrile], which CC50 at 5 days is on record?
Answer: The CC50 at 5 days was 34800 nM.

Question: For `O=C1Nc2ccc(Cl)cc2[C@@](C#CC2CC2)(C(F)(F)F)O1` [EFV, efavirenz, reference compound], which CC50 at 5 days is on record?
Answer: Its CC50 at 5 days is 20600 nM.

Question: For `Cc1cc(C#N)cc(C)c1Oc1nc(Nc2ccc(C#N)cc2)nc(N)c1Br` [ETR, etravirine, reference compound], which CC50 at 5 days is on record?
Answer: The CC50 at 5 days was 5880 nM.

tested on: MT-4 cells; test: MT-4 cytotoxicity assay; type: cell-based; details: MT-4 cell line, n = 3

Question: Which CC50 does the source give for “4-((4-amino-6–(2,6-difluoro-4-methoxybenzoyl)pyrimidin-2-yl)amino)benzonitrile [Compound 15]” here?
Answer: Its CC50 is 7700 nM.
